19 compounds from ChEMBL document CHEMBL1165999, “Cytotoxic ent-kaurane diterpenoids from Isodon rubescens var. lushiensis” (J Nat Prod, 2010) can be followed below.

The test system of assay [1] is SK-BR-3. Kind of assay: Cytotoxicity against human SK-BR-3 cells after 48 hrs by MTT assay. The note with it: SK-BR-3, 48 h. In kind it is functional, cell-based. The procedure, abridged:
(§1)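 Cells grown in RPMI-1640 or DMEM with 10% FBS at 37 °C, 5% CO2, seeded at 1 × 10^5 cells/mL. Adherent lines were left 12 h to attach; suspension cells were added just before dosing. Various concentrations were tested in triplicate for 48 h, with cisplatin and paclitaxel controls. MTT (100 µg) was then added for 4 h, cells lysed in 20% SDS-50% DMF, and OD read at 595 nm. IC50 was calculated by the Reed-Muench method.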
A general note: Tetrazolium assays rely on reduction of a dye to a coloured formazan, in cell work by metabolically active cells.

Assay [2] has as its system PANC-1. Kind of assay: Growth inhibition of human PANC1 cells after 48 hrs by MTT assay. The note with it: PANC-1, 48 h.
The subject of assay [3] is A549. Kind of assay: Cytotoxicity against human A549 cells after 48 hrs by MTT assay. In kind it is functional, cell-based. The note with it: A549, 48 h. In a few lines:
as §1

The test system of assay [4] is HL-60. Kind of assay: Cytotoxicity against human HL60 cells after 48 hrs by MTT assay. Type of assay: functional, cell-based. The note with it: HL-60, 48 h. In a few lines:
as §1

Assay [5] has as its system SMMC-7721. Kind of assay: Cytotoxicity against human SMMC7721 cells after 48 hrs by MTT assay. Type of assay: functional, cell-based. Conditions: SMMC-7721, 48 h. In a few lines: as §1

Bounds are passed on as bounds.

On to `C=C1C(=O)[C@@]23[C@@H]4C[C@@H]5C(C)(C)CCC[C@@]5([C@@H](OC)O4)[C@@H]2[C@@H](O)C[C@@H]1[C@H]3O`, for which the concentration for half-maximal inhibition (IC50) turned out to be 3.3 µM in assay [1]; 9.8 µM in assay [2]; 5.6 µM in assay [3]; 0.95 µM in assay [4]; 4.4 µM in assay [5].

`C=C1C(=O)[C@@]23[C@@H]4C[C@@H]5C(C)(C)CCC[C@@]5([C@@H](OCC)O4)[C@@H]2[C@@H](O)C[C@@H]1[C@H]3O`: the IC50 in assay [1] was 2.4 µM; in assay [2], 5.2 µM; in assay [3] it was 4.2 µM; in assay [4], 0.64 µM; in assay [5] it was 3.5 µM.

For `C=C1C(=O)[C@@]23[C@@H]4C[C@@H]5C(C)(C)CCC[C@@]5([C@@H](O)O4)[C@@H]2[C@@H](O)C[C@@H]1[C@H]3O`, the IC50 in assay [1] was 4.4 µM; in assay [2], 8.6 µM; in assay [3], 5.9 µM; in assay [4], 1.2 µM; in assay [5], 6.2 µM.

Consider `C=C1[C@@H](O)[C@]23[C@H](O)[C@H]1CC[C@H]2[C@@]12CO[C@@]3(O)[C@@H](O)[C@@H]1C(C)(C)CC[C@@H]2O` [ENMENOL], for which the 50% inhibitory concentration (IC50) in assay [1] is above 10 µM; in assay [2] it was above 10 µM; in assay [3], above 10 µM; in assay [4], 6.7 µM; in assay [5], above 10 µM.

With `C=C1C(=O)[C@@]23[C@H](O)C[C@@H]4C(C)(C)CCC[C@@]4(COC(C)=O)[C@@H]2[C@@H](O)C[C@@H]1[C@H]3O` [FLEXICANLIN A], the IC50 in assay [1] is above 10 µM; in assay [2], 5.7 µM; in assay [3] it was 9.8 µM; in assay [4], 0.64 µM; in assay [5], 9.9 µM.

Regarding `C=C1[C@@H]2CC[C@H]3[C@]45CC[C@@H]6OC4O[C@@H](C[C@@H]5C6(C)C)[C@]3(C2)[C@@H]1O` [ISOLUSHININ A], the IC50 in assay [1], in assay [2], in assay [3], in assay [4] and in assay [5] was above 10 µM throughout.

Consider `C=C1[C@@H]2CC[C@H]3[C@]45CCC[C@@](C)(COC(C)=O)[C@H]4[C@H](O)[C@](O)(OC5)[C@]3(C2)[C@@H]1O` [ISOLUSHININ B], for which the IC50 in assay [1], in assay [2], in assay [3], in assay [4] and in assay [5] was above 10 µM in each case.

Regarding `C=C1C(=O)[C@@]23[C@@H]4C[C@@H]5C(C)(C)CCC[C@@]5([C@@H](OC)O4)[C@@H]2[C@@H](OC(C)=O)C[C@@H]1[C@H]3O` [ISOLUSHININ D], the half-inhibitory concentration (IC50) worked out at 6.4 µM in assay [1]; 7 µM in assay [2]; 6.4 µM in assay [3]; 1.1 µM in assay [4]; 4.7 µM in assay [5].

Consider `C=C1C(=O)[C@@]23[C@@H]4C[C@@H]5C(C)(C)[C@H](O)CC[C@@]5([C@@H](OC)O4)[C@@H]2[C@@H](O)C[C@@H]1[C@H]3O` [ISOLUSHININ F], for which the IC50 in assay [1], in assay [2], in assay [3], in assay [4] and in assay [5] was above 10 µM in each case.

As for `C=C1C(=O)[C@@]23[C@H](O)C[C@@H]4C(C)(C)CCC[C@@]4(COC(C)=O)[C@@H]2[C@@H](O)[C@H](O)[C@@H]1[C@H]3O` [ISOLUSHININ G], the concentration for half-maximal inhibition (IC50) in assay [1], in assay [2], in assay [3], in assay [4] and in assay [5] was above 10 µM throughout.

Regarding `C=C1C(=O)[C@@]23[C@H](O)C[C@@H]4[C@@](C)(CO)CCC[C@@]4(COC(C)=O)[C@@H]2CC[C@@H]1[C@H]3O` [ISOLUSHININ H], the IC50 was 6.1 µM in assay [1]; 6.6 µM in assay [2]; above 10 µM in assay [3]; 2.5 µM in assay [4]; above 10 µM in assay [5].

Regarding `C=C1C(=O)[C@@]23[C@H](O)C[C@@H]4C(C)(C)CCC[C@@]4(CO)[C@@H]2[C@@H](O)C[C@@H]1[C@H]3O` [KAMEBAKAURININ], the IC50 is above 10 µM in assay [1]; above 10 µM in assay [2]; above 10 µM in assay [3]; 1.8 µM in assay [4]; above 10 µM in assay [5].

As for `C=C1C(=O)[C@]23C[C@H]1C[C@@H](O)[C@H]2[C@@]1(CCC[C@@]2(C)COC(=O)[C@H]21)COC3=O` [LUDONGNIN A], the IC50 in assay [1] is above 10 µM; in assay [2], above 10 µM; in assay [3], above 10 µM; in assay [4], 3.1 µM; in assay [5], above 10 µM.

For `CO[C@@H]1OC[C@]2(C)CCC[C@]3(COC(=O)[C@@]45C[C@@H](CC[C@H]43)[C@H](C)C5=O)[C@H]12` [LUDONGNIN G], the half-maximal inhibitory concentration (IC50) in assay [1], in assay [2], in assay [3], in assay [4] and in assay [5] was above 10 µM in each case.

`C=C1C(=O)[C@]23[C@H](O)[C@H]1CC[C@H]2[C@@]12CO[C@]3(O)[C@@H](O)[C@@H]1C(C)(C)CC[C@@H]2O` [ORIDONIN]: the concentration for half-maximal inhibition (IC50) in assay [1] is above 10 µM; in assay [2] it was above 10 µM; in assay [3] it was above 10 µM; in assay [4], 3.9 µM; in assay [5], above 10 µM.

Take `CC(=O)O[C@H]1C(=O)[C@@]2(C)[C@H]([C@H](OC(=O)c3ccccc3)[C@]3(O)C[C@H](OC(=O)[C@H](O)[C@@H](NC(=O)c4ccccc4)c4ccccc4)C(C)=C1C3(C)C)[C@]1(OC(C)=O)CO[C@@H]1C[C@@H]2O` [PACLITAXEL]: the IC50 in assay [1] is 0.11 µM; in assay [2], below 0.008 µM; in assay [3] it was 1.4 µM; in assay [4] it was below 0.008 µM; in assay [5], below 0.008 µM.

Take `C=C1C(=O)[C@@]23[C@H](O)C[C@@H]4C(C)(C)CCC[C@@]4(C)[C@@H]2[C@@H](O)C[C@@H]1[C@H]3O` [PHYLLOSTACHYSIN F]: the concentration for half-maximal inhibition (IC50) in assay [1] stood at 3.3 µM; in assay [2], 4.5 µM; in assay [3], 3.3 µM; in assay [4] it was 0.85 µM; in assay [5], 5.5 µM.

Regarding `C=C1C(=O)[C@@]23CC[C@@H]4C(C)(C)CC[C@H](O)[C@@]4(C)[C@@H]2[C@@H](O)C[C@@H]1[C@H]3O` [PHYLLOSTACHYSIN H], the IC50 is above 10 µM in assay [1]; above 10 µM in assay [2]; above 10 µM in assay [3]; 6.4 µM in assay [4]; above 10 µM in assay [5].

For the compound `C=C1[C@@H]2C[C@@H](O)[C@@H]3[C@](C2)(C(=O)O[C@H]2CC[C@@]4(C)CO[C@H]5OC[C@]23[C@H]54)[C@@H]1O` [SCULPONEATIN B], the half-inhibitory concentration (IC50) in assay [1], in assay [2], in assay [3], in assay [4] and in assay [5] was above 10 µM throughout.

By IC50 is commonly meant the point on the concentration scale where inhibition reaches its midpoint. A high value points to weaker potency.
